Source: ChEMBL document CHEMBL1125826, “Synthesis and biological activity of 5-amino- and 5-hydroxyquinolones, and the overwhelming influence of the remote N1-substituent in determining the structure-activity relationship” (1991)
In brackets after ≈: the same amount, converted by molar mass.

Assays:
Format in all cases: functional
[1] = target: DNA gyrase (Escherichia coli) (UniProt P0AES6+P0AES4); assay: Minimum inhibitory concentration against Escherichia coli DNA-gyrase in supercoiling assay
[2] = tested on: Enterobacter cloacae; assay: Antibacterial activity was determined against gram negative organism, Enterobacter cloacae MA2646
[3] = tested on: Escherichia coli; assay: Antibacterial activity was determined against gram negative organism, Escherichia coli vogel
Outline: (§1)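 MIC (µg/mL) by standard microtitration against a panel of 10 Gram-positive and Gram-negative organisms; values averaged from multiple experiments.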

[4] = tested on: Escherichia coli; assay: The in vivo potency was determined in female charles river CD-1 mice infected with Escherichia coli after peroral administration; settings: for ED50: Escherichia coli, po, read-out: PD50
Outline: (§2)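 Acute lethal systemic infection in female CD-1 mice, 16 mice per route; single dose given orally by gavage at the time of challenge; median protective dose (PD50, mg/kg) determined.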

[5] = tested on: Escherichia coli; assay: The in vivo potency was determined in female charles river CD-1 mice infected with Escherichia coli after sc administration; settings: for ED50: Escherichia coli, sc, read-out: PD50
Outline: (§3)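 Acute lethal systemic infection in female CD-1 mice, 16 mice per route; single subcutaneous dose given at the time of challenge; median protective dose (PD50, mg/kg) determined.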

[6] = tested on: Bacteria; assay: MIC ratio measured as the mean MICs of gram-negative bacteria
Outline: (§4)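 Geometric mean of the microtitration MICs (µg/mL) over the Gram-negative organisms, and separately over the Gram-positive organisms, of the 10-strain panel; individual MICs averaged from multiple experiments.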

[7] = tested on: Bacteria; assay: MIC ratio measured as the mean MICs of gram-positive bacteria; outline: as §4
[8] = tested on: Klebsiella pneumoniae; assay: Antibacterial activity was determined against gram negative organism, Klebsiella pneumoniae MGH-2; outline: as §1
[9] = tested on: Streptococcus pyogenes; assay: The in vivo potency was determined in female charles river CD-1 mice infected with Streptococcus pyogenes after peroral administration; settings: for ED50: Streptococcus pyogenes, po, read-out: PD50; outline: as §2
[10] = tested on: Streptococcus pyogenes; assay: The in vivo potency was determined in female charles river CD-1 mice infected with Streptococcus pyogenes after sc administration; settings: for ED50: Streptococcus pyogenes, sc, read-out: PD50; outline: as §3
[11] = tested on: Pseudomonas aeruginosa; assay: Antibacterial activity was determined against gram negative organism, Pseudomonas aeruginosa UI-18; outline: as §1
[12] = tested on: Bacteria; assay: Antibacterial activity was determined against gram negative organism, Providencia rettgeri. M1771; outline: as §1
[13] = tested on: Staphylococcus aureus; assay: Antibacterial activity was determined against gram positive organism, Staphylococcus aureus H228; outline: as §1
[14] = tested on: Streptococcus pneumoniae; assay: Antibacterial activity was determined against gram positive organism, Streptococcus pneumoniae SV-1; outline: as §1
[15] = tested on: Enterococcus faecalis; assay: Antibacterial activity was determined against gram positive organism, Streptococcus faecalis MGH-2; outline: as §1
[16] = tested on: Staphylococcus aureus; assay: Antibacterial activity was determined against gram positive organism, Staphylococcus aureus UC76; outline: as §1
[17] = tested on: Streptococcus pyogenes; assay: Antibacterial activity was determined against gram positive organism, Streptococcus pyogenes C203; outline: as §1
[18] = tested on: Streptococcus pneumoniae; assay: The in vivo potency was determined in female charles river CD-1 mice infected with Streptococcus pneumoniae after peroral administration; settings: for ED50: Streptococcus pneumoniae, po, read-out: PD50; outline: as §2
[19] = tested on: Streptococcus pneumoniae; assay: The in vivo potency was determined in female charles river CD-1 mice infected with Streptococcus pneumoniae after sc administration; settings: for ED50: Streptococcus pneumoniae, sc, read-out: PD50; outline: as §3
[20] = Enterobacter cloacae, read-out: MIC
[21] = Escherichia coli, read-out: MIC
[22] = Klebsiella pneumoniae, read-out: MIC
[23] = Pseudomonas aeruginosa, read-out: MIC
[24] = Staphylococcus aureus, read-out: MIC
[25] = Streptococcus pneumoniae, read-out: MIC
[26] = Enterococcus faecalis, read-out: MIC
[27] = Streptococcus pyogenes, read-out: MIC

Structure (SMILES)	MIC [1] [µg/mL]	MIC [2, 20] [µg/mL]	MIC [3, 21] [µg/mL]	ED50 [4] [mg/kg]	ED50 [5] [mg/kg]	Geometric mean MIC over Gram-negative bacteria (µg/mL) [6]	Geometric mean MIC over Gram-positive bacteria (µg/mL) [7]	MIC [8, 22] [µg/mL]	ED50 [9] [mg/kg]	ED50 [10] [mg/kg]	MIC [11, 23] [µg/mL]	MIC ([12]; Bacteria, read-out: MIC) [µg/mL]	MIC [13, 24] [µg/mL]	MIC [14, 25] [µg/mL]	MIC [15, 26] [µg/mL]	MIC [16, 24] [µg/mL]	MIC [17, 27] [µg/mL]	ED50 [18] [mg/kg]	ED50 [19] [mg/kg]	other results
Nc1c(F)c(N2CCNCC2)c(Cl)c2c1c(=O)c(C(=O)O)cn2C1CC1	1 (≈ 2.63 µM)	0.025 (≈ 0.0657 µM)	0.025 (≈ 0.0657 µM)	2	0.5	0.076	0.087	0.05 (≈ 0.131 µM)	26	10	0.8 (≈ 2.1 µM)	0.1 (≈ 0.263 µM)	0.1 (≈ 0.263 µM)	0.1 (≈ 0.263 µM)	0.1 (≈ 0.263 µM)	0.025 (≈ 0.0657 µM)	0.2 (≈ 0.525 µM)			
NC1CCN(c2c(F)cc3c(=O)c(C(=O)O)cn(C4CC4)c3c2Cl)C1 (stereo in doubt; 1f-4) [CLINAFLOXACIN]		0.025 (≈ 0.0683 µM)	0.025 (≈ 0.0683 µM)	3	0.5		0.075	0.05 (≈ 0.137 µM)		4					0.1 (≈ 0.273 µM)	0.025 (≈ 0.0683 µM)	0.1 (≈ 0.273 µM)			PD50 [18]: 97 mg/kg; PD50 [19]: 11 mg/kg; PD50 [9]: 43 mg/kg; MIC [11]: 0.2 µg/mL (≈ 0.547 µM); MIC [12]: 0.1 µg/mL (≈ 0.273 µM); MIC [13]: 0.1 µg/mL (≈ 0.273 µM); MIC [14]: 0.1 µg/mL (≈ 0.273 µM)
CC1CN(c2c(F)cc3c(=O)c(C(=O)O)cn(C4CC4)c3c2Cl)CCN1 (configuration not stated)	2.5 (≈ 6.58 µM)	0.025 (≈ 0.0658 µM)	0.025 (≈ 0.0658 µM)	0.6	0.2	0.087	0.15	0.05 (≈ 0.132 µM)	6	3	0.8 (≈ 2.11 µM)	0.2 (≈ 0.527 µM)	0.2 (≈ 0.527 µM)	0.2 (≈ 0.527 µM)	0.2 (≈ 0.527 µM)	0.05 (≈ 0.132 µM)	0.2 (≈ 0.527 µM)			
CC1CN(c2cc3c(cc2F)c(=O)c(C(=O)O)cn3C2CC2)CCN1 (configuration not stated)	0.5 (≈ 1.45 µM)	0.025 (≈ 0.0724 µM)	0.025 (≈ 0.0724 µM)	1	0.4	0.066	0.23	0.05 (≈ 0.145 µM)	39	12	0.4 (≈ 1.16 µM)	0.1 (≈ 0.29 µM)	0.4 (≈ 1.16 µM)	0.2 (≈ 0.579 µM)	0.4 (≈ 1.16 µM)	0.1 (≈ 0.29 µM)	0.2 (≈ 0.579 µM)			
NC1CCN(c2c(F)cc3c(=O)c(C(=O)O)cn(C4CC4)c3c2F)C1 (configuration not stated)	0.1 (≈ 0.286 µM)	0.013 (≈ 0.0372 µM)	0.013 (≈ 0.0372 µM)	0.9	0.2	0.029	0.044	0.025 (≈ 0.0716 µM)	15	6	0.1 (≈ 0.286 µM)	0.05 (≈ 0.143 µM)	0.05 (≈ 0.143 µM)	0.05 (≈ 0.143 µM)	0.1 (≈ 0.286 µM)	0.013 (≈ 0.0372 µM)	0.05 (≈ 0.143 µM)	8	2	
CC1CN(c2c(F)c(N)c3c(=O)c(C(=O)O)cn(C4CC4)c3c2Cl)CCN1 (configuration not stated)	3.8 (≈ 9.62 µM)	0.05 (≈ 0.127 µM)	0.025 (≈ 0.0633 µM)	0.7	0.3	0.11	0.057	0.1 (≈ 0.253 µM)	6	4	0.8 (≈ 2.03 µM)	0.2 (≈ 0.507 µM)	0.05 (≈ 0.127 µM)	0.05 (≈ 0.127 µM)	0.1 (≈ 0.253 µM)	0.025 (≈ 0.0633 µM)	0.1 (≈ 0.253 µM)	12	9	
CCNCC1CCN(c2c(F)cc3c(=O)c(C(=O)O)cn(C4CC4)c3c2F)C1 (configuration not stated) [PD-117558]	0.25 (≈ 0.639 µM)	0.1 (≈ 0.255 µM)	0.05 (≈ 0.128 µM)	4	1	0.13	0.025	0.1 (≈ 0.255 µM)	5	2	0.4 (≈ 1.02 µM)	0.2 (≈ 0.511 µM)	0.05 (≈ 0.128 µM)	0.025 (≈ 0.0639 µM)	0.025 (≈ 0.0639 µM)	0.013 (≈ 0.0332 µM)	0.025 (≈ 0.0639 µM)	2	0.5	
Nc1c(F)c(N2CCNCC2)c(F)c2c1c(=O)c(C(=O)O)cn2C1CC1	0.5 (≈ 1.37 µM)	0.013 (≈ 0.0357 µM)	0.013 (≈ 0.0357 µM)	0.8	0.2	0.022	0.044	0.025 (≈ 0.0686 µM)	31	23	0.025 (≈ 0.0686 µM)	0.05 (≈ 0.137 µM)	0.05 (≈ 0.137 µM)	0.05 (≈ 0.137 µM)	0.05 (≈ 0.137 µM)	0.013 (≈ 0.0357 µM)	0.1 (≈ 0.274 µM)	68	27	
O=C(O)c1cn(C2CC2)c2c(F)c(N3CCNCC3)c(F)cc2c1=O	0.5 (≈ 1.43 µM)	0.05 (≈ 0.143 µM)	0.05 (≈ 0.143 µM)	0.5	0.3	0.076	0.4	0.05 (≈ 0.143 µM)	59	29	0.2 (≈ 0.573 µM)	0.1 (≈ 0.286 µM)	0.4 (≈ 1.15 µM)	0.8 (≈ 2.29 µM)	0.4 (≈ 1.15 µM)	0.1 (≈ 0.286 µM)	0.8 (≈ 2.29 µM)	33	9	
CC1CN(c2cc3c(cc2F)c(=O)c(C(=O)O)cn3C2CC2)CC(C)N1 (configuration not stated)	1 (≈ 2.78 µM)	0.025 (≈ 0.0696 µM)	0.025 (≈ 0.0696 µM)	0.7	0.4	0.076	0.15	0.05 (≈ 0.139 µM)	15	12	0.4 (≈ 1.11 µM)	0.2 (≈ 0.556 µM)	0.2 (≈ 0.556 µM)	0.2 (≈ 0.556 µM)	0.2 (≈ 0.556 µM)	0.05 (≈ 0.139 µM)	0.2 (≈ 0.556 µM)			
C[C@@H]1CN(c2c(F)c(N)c3c(=O)c(C(=O)O)cn(C4CC4)c3c2F)C[C@H](C)N1 [SPARFLOXACIN]	2.5 (≈ 6.37 µM)	0.025 (≈ 0.0637 µM)	0.025 (≈ 0.0637 µM)	1	0.4	0.087	0.05	0.05 (≈ 0.127 µM)	14	13	0.8 (≈ 2.04 µM)	0.2 (≈ 0.51 µM)	0.05 (≈ 0.127 µM)	0.05 (≈ 0.127 µM)	0.1 (≈ 0.255 µM)	0.013 (≈ 0.0331 µM)	0.1 (≈ 0.255 µM)	17	17	
O=C(O)c1cn(C2CC2)c2cc(N3CCNCC3)c(F)cc2c1=O [CIPROFLOXACIN]				1	0.3			0.05 (≈ 0.151 µM)	> 100	19	0.4 (≈ 1.21 µM)	0.05 (≈ 0.151 µM)	1.6 (≈ 4.83 µM)	0.8 (≈ 2.41 µM)	0.8 (≈ 2.41 µM)	0.2 (≈ 0.604 µM)	0.8 (≈ 2.41 µM)	> 100	228	
CC1CN(c2c(F)c(O)c3c(=O)c(C(=O)O)cn(C4CC4)c3c2F)CCN1 (configuration not stated)	0.5 (≈ 1.32 µM)	0.1 (≈ 0.264 µM)	0.05 (≈ 0.132 µM)	2	0.8	0.2	0.4	0.2 (≈ 0.527 µM)	> 50	> 50	1.6 (≈ 4.22 µM)	0.2 (≈ 0.527 µM)	0.8 (≈ 2.11 µM)	0.4 (≈ 1.05 µM)	0.8 (≈ 2.11 µM)	0.1 (≈ 0.264 µM)	0.4 (≈ 1.05 µM)			
NC1CCN(c2c(F)cc3c(=O)c(C(=O)O)cn(C4CC4)c3c2Cl)C1 (stereo in doubt; 1h-4) [CLINAFLOXACIN]							0.029													MIC [2]: 0.025 µg/mL (≈ 0.0683 µM); MIC [3]: 0.025 µg/mL (≈ 0.0683 µM); PD50 [4]: 3 mg/kg; PD50 [5]: 0.6 mg/kg; MIC [8]: 0.025 µg/mL (≈ 0.0683 µM); PD50 [18]: 14 mg/kg; PD50 [19]: 5 mg/kg; PD50 [9]: 10 mg/kg; PD50 [10]: 4 mg/kg; MIC [11]: 0.05 µg/mL (≈ 0.137 µM); MIC [12]: 0.025 µg/mL (≈ 0.0683 µM); MIC [13]: 0.025 µg/mL (≈ 0.0683 µM); MIC [14]: 0.025 µg/mL (≈ 0.0683 µM); MIC [15]: 0.05 µg/mL (≈ 0.137 µM); MIC [16]: 0.013 µg/mL (≈ 0.0355 µM); MIC [17]: 0.05 µg/mL (≈ 0.137 µM)
